Numbered stars: 1 amine (or outer) side, 2 acyl side, 3 side chain; on linkers, the order of the positions; unused ones are H or OH. Square brackets hold non-standard residues; d marks the D form. Peptide text beside a SMILES is read from it. * marks the point of attachment. Hydrocinnamoyl = O=C(CCc1ccccc1)*; Butanoyl(2-Et) = CCC(CC)C(=O)*; Tle = CC(C)(C)[C@H](N)C(=O)O; Pip = O=C(O)[C@@H]1CCCCN1; NH(3-pentyl) = CCC(CC)N*; Pyrrolidide = C1CCN(*)C1; CO = O=C([*:1])[*:2]; X2 = CCC(CC)CC(=O)*; X3 = CCC(CC)OC(=O)*; X1 = CCCC(CCC)N*; NHiPr = CC(C)N*
What follows are compounds tested against T1, Ribonucleoside-diphosphate reductase large subunit (Herpes simplex virus (type 1 / strain 17), UniProt P08543) (assay: Inhibitory activity against Herpes simplex virus (HSV) ribonucleotide reductase (RR)).
T1 sequence (P08543 whole entry): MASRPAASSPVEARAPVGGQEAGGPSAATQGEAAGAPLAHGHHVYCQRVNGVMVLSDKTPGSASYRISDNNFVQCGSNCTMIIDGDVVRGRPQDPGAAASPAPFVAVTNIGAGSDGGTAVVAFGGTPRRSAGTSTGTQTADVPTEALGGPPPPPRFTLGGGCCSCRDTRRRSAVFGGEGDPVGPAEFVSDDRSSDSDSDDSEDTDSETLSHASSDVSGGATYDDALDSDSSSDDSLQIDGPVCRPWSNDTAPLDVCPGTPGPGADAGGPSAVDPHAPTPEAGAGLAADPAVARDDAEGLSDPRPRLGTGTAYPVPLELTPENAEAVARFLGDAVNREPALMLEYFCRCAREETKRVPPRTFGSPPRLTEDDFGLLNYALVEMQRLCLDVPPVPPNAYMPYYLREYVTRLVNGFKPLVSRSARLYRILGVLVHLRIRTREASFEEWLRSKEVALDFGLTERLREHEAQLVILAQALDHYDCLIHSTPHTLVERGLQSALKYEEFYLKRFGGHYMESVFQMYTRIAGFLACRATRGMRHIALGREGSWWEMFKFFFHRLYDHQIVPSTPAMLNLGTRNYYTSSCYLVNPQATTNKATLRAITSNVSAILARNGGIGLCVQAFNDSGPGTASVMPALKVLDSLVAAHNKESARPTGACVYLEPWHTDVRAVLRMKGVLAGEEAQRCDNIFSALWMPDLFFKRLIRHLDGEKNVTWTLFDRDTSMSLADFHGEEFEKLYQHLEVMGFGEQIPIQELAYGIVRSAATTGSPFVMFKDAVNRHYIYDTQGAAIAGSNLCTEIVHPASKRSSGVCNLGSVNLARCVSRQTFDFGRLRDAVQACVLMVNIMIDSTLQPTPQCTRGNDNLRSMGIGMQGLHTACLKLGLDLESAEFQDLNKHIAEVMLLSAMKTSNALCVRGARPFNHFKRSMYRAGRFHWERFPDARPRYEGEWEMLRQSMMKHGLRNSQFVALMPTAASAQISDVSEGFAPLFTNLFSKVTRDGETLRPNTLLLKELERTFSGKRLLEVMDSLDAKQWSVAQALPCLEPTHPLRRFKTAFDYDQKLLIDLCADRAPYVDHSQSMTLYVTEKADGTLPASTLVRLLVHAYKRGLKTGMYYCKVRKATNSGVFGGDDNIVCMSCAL
Procedure, shortened: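 Radioligand binding assay for HSV ribonucleotide reductase subunit association, run per a previously published protocol. IC50 taken as the mean of at least four separate determinations, with standard deviation reported.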

Compared with `CCC(CC)NC(=O)N[C@H](C(=O)N1CCC[C@H]1C(=O)N[C@@H](CC(=O)O)C(=O)N[C@@H](CC(C)C)C(=O)O)C(C)(C)C` ({NH(3-pentyl)-CO}-[Tle]PDL-OH), `CCC(CC)NC(=O)N[C@H](C(=O)N1CCCC[C@H]1C(=O)N[C@@H](CC(=O)O)C(=O)N[C@@H](CC(C)C)C(=O)O)C(C)(C)C` ({NH(3-pentyl)-CO}-[Tle][Pip]DL-OH) is 7.5-fold higher in IC50: 100000 nM for the first, 750000 nM for the second.

Going from `CCCC(CCC)NC(=O)N[C@H](C(=O)N[C@@H](CC(=O)N1CCCC1)C(=O)N[C@@H](CC(=O)O)C(=O)N[C@@H](CC(C)C)C(=O)O)C(C)C` ({X1-CO}-VD(Pyrrolidide)DL-OH) to `CCC(CC)NC(=O)N[C@H](C(=O)N[C@@H](CC(=O)N1CCCC1)C(=O)N[C@@H](CC(=O)O)C(=O)N[C@@H](CC(C)C)C(=O)O)C(C)C` ({NH(3-pentyl)-CO}-VD(Pyrrolidide)DL-OH), the IC50 rises from 7 nM to 15 nM (2.1-fold). The first is the more potent here.

Going from `CCC(CC)NC(=O)C[C@H](C(=O)N[C@@H](CC(=O)N1CCCC1)C(=O)N[C@@H](CC(=O)O)C(=O)N[C@@H](CC(C)C)C(=O)O)C(C)(C)C` to `CCC(CC)NC(=O)N[C@H](C(=O)N[C@@H](CC(=O)N1CCCC1)C(=O)N[C@@H](CC(=O)O)C(=O)N[C@@H](CC(C)C)C(=O)O)C(C)(C)C` ({NH(3-pentyl)-CO}-[Tle]D(Pyrrolidide)DL-OH), the IC50 falls from 5 nM to 3 nM (1.7-fold).

Going from `CCC(CC)OC(=O)N[C@H](C(=O)N[C@@H](CC(=O)N1CCCC1)C(=O)N[C@@H](CC(=O)O)C(=O)N[C@@H](CC(C)C)C(=O)O)C(C)(C)C` (X3-[Tle]D(Pyrrolidide)DL-OH) to `CCC(CC)CC(=O)N[C@H](C(=O)N[C@@H](CC(=O)N1CCCC1)C(=O)N[C@@H](CC(=O)O)C(=O)N[C@@H](CC(C)C)C(=O)O)C(C)(C)C` (X2-[Tle]D(Pyrrolidide)DL-OH), the IC50 falls from 635 nM to 140 nM (4.5-fold).

Compared with `CC(=O)N[C@H](C(=O)N[C@H](C(=O)N[C@@H](CC(=O)N1CCCC1)C(=O)N[C@@H](CC(=O)O)C(=O)N[C@@H](CC(C)C)C(=O)O)C(C)C)C(C)C` (Ac-VVD(Pyrrolidide)DL-OH), `CC(C)C[C@H](NC(=O)[C@H](CC(=O)O)NC(=O)[C@H](CC(=O)N1CCCC1)NC(=O)[C@@H](NC(=O)NC(C)C)C(C)C)C(=O)O` ({NHiPr-CO}-VD(Pyrrolidide)DL-OH) is 2-fold lower in IC50: 880 nM for the first, 435 nM for the second. The second is the more potent here.

First: CCC(CC)NC(=O)NCC(=O)N[C@@H](CC(=O)N1CCCC1)C(=O)N[C@@H](CC(=O)O)C(=O)N[C@@H](CC(C)C)C(=O)O ({NH(3-pentyl)-CO}-GD(Pyrrolidide)DL-OH)
Second: CCC(CC)NC(=O)N[C@@H](C)C(=O)N[C@@H](CC(=O)N1CCCC1)C(=O)N[C@@H](CC(=O)O)C(=O)N[C@@H](CC(C)C)C(=O)O ({NH(3-pentyl)-CO}-AD(Pyrrolidide)DL-OH)
The IC50 of the first is 61-fold lower: 670 nM for the first, 41000 nM for the second. The first is the more potent here.

Going from `CCC(CC)NC(=O)N[C@H](C(=O)N1CCCC(C(=O)N2CCCC2)C1C(=O)N[C@@H](CC(=O)O)C(=O)N[C@@H](CC(C)C)C(=O)O)C(C)(C)C` (stereo in doubt; 16) to `CCC(CC)NC(=O)N[C@H](C(=O)N1CCC(C(=O)N2CCCC2)[C@H]1C(=O)N[C@@H](CC(=O)O)C(=O)N[C@@H](CC(C)C)C(=O)O)C(C)(C)C` (stereo partly drawn), the IC50 rises from 32 nM to 108 nM (3.4-fold).

First: CCC(CC)NC(=O)N[C@H](C(=O)N[C@@H](CC(=O)NC)C(=O)N[C@@H](CC(=O)O)C(=O)N[C@@H](CC(C)C)C(=O)O)C(C)(C)C ({NH(3-pentyl)-CO}-[Tle]D(NHMe)DL-OH)
Second: CCC(CC)NC(=O)N[C@H](C(=O)N[C@@H](C)C(=O)N[C@@H](CC(=O)O)C(=O)N[C@@H](CC(C)C)C(=O)O)C(C)(C)C ({NH(3-pentyl)-CO}-[Tle]ADL-OH)
The IC50 of the first is 3100-fold lower: 35 nM for the first, 110000 nM for the second. The first is the more potent here.

First: CC(C)C[C@H](NC(=O)[C@H](CC(=O)O)NC(=O)[C@H](CC(=O)N1CCCC1)NC(=O)[C@@H](NC(=O)[C@@H](NC(=O)CCc1ccccc1)C(C)C)C(C)C)C(=O)O (Hydrocinnamoyl-VVD(Pyrrolidide)DL-OH)
Second: CCC(CC)C(=O)N[C@H](C(=O)N[C@@H](CC(=O)N1CCCC1)C(=O)N[C@@H](CC(=O)O)C(=O)N[C@@H](CC(C)C)C(=O)O)C(C)C ({Butanoyl(2-Et)}-VD(Pyrrolidide)DL-OH)
The IC50 of the first is 36-fold lower: 24 nM for the first, 860 nM for the second.

Going from `CNC(=O)N[C@H](C(=O)N[C@@H](CC(=O)N1CCCC1)C(=O)N[C@@H](CC(=O)O)C(=O)N[C@@H](CC(C)C)C(=O)O)C(C)C` ({NHMe-CO}-VD(Pyrrolidide)DL-OH) to `CCC(CC)NC(=O)NC1CCN([C@@H](CC(=O)N2CCCC2)C(=O)N[C@@H](CC(=O)O)C(=O)N[C@@H](CC(C)C)C(=O)O)C1=O` (stereo partly drawn), the IC50 falls from 42000 nM to 800 nM (52-fold). The second is the more potent here.

Going from `CCC(CC)NC(=O)N[C@H](C(=O)N1CCCC(C(=O)NC)C1C(=O)N[C@@H](CC(=O)O)C(=O)N[C@@H](CC(C)C)C(=O)O)C(C)(C)C` (stereo partly drawn) to `CCC(CC)NC(=O)N[C@H](C(=O)N1CCCC(C(=O)N2CCCC2)C1C(=O)N[C@@H](CC(=O)O)C(=O)N[C@@H](CC(C)C)C(=O)O)C(C)(C)C` (stereo in doubt; 17), the IC50 rises from 10 nM to 3000 nM (300-fold). The first is the more potent here.

Work on `CCC(CC)NC(=O)NC1CCCN([C@@H](CC(=O)N2CCCC2)C(=O)N[C@@H](CC(=O)O)C(=O)N[C@@H](CC(C)C)C(=O)O)C1=O` (stereo partly drawn) yielded an IC50 of 240 nM.
